From ChEMBL document CHEMBL5608187, “Discovery of pyridoquinoxaline-based new P-gp inhibitors as coadjutant against Multi Drug Resistance in cancer” (Eur J Med Chem, 2024)
The source made the active and inactive calls. The rule behind the calls is not given here.

Assays:
U-87 MG [1] = assay: Cytotoxicity against human U-87 MG cells assessed as inhibition of cell growth at 4 uM incubated for 72 hrs by SiR-DNA/CellTox Green Dye based fluorescence analysis; type: toxicity; conditions: u-87mg atcc
Summary of the method: (§1)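 Single-agent control at 4 µM, no anticancer drug. 500 cells/well with SiR-DNA and CellTox Green; imaged at addition and 72 h. Live count = total nuclei minus dead cells, expressed as percent growth. Three technical replicates.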

SK-HEP1 [2] = assay: Coadjutant activity against multidrug resistance in human SK-HEP1 cells assessed as potentiation of vincristine-induced cell growth inhibition at 4 uM incubated for 72 hrs in presence of 0.02 to 20 uM vincristine by SiR-DNA/CellTox Green Dye based fluorescence analysis; type: functional
Summary of the method: (§2)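 Growth by live-cell imaging: 500 cells/well plated with SiR-DNA and CellTox Green dye; serial dilutions in phenol-red-free complete medium added next day. Imaged at addition and at 72 h. Live cells = SiR-DNA nuclei minus CellTox-positive dead cells; percentage growth calculated. Three technical replicates; two-tailed t-test. Inhibitor paired with anticancer drug at fixed or scaled levels.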

U-87 MG [3] = assay: Coadjutant activity against multidrug resistance in human U-87 MG cells assessed as potentiation of vincristine-induced cell growth inhibition at 0.25 to 4 uM incubated for 72 hrs in presence of 0.2 uM vincristine by SiR-DNA/CellTox Green Dye based fluorescence analysis; type: functional; conditions: U-87MG ATCC, dose 0.25-4 µM; summary of the method: as §2
A704 [4] = assay: Coadjutant activity against multidrug resistance in human A704 cells assessed as potentiation of etoposide-induced cell growth inhibition at 4 uM incubated for 72 hrs in presence of 0.04 to 40 uM etoposide by SiR-DNA/CellTox Green Dye based fluorescence analysis; type: functional; summary of the method: as §2
HGC-27 = assay: Coadjutant activity against multidrug resistance in human HGC-27 cells assessed as potentiation of vincristine-induced cell growth inhibition by measuring cell growth at 4 uM incubated for 72 hrs in presence of 0.02 to 20 uM vincristine by SiR-DNA/CellTox Green Dye based fluorescence analysis; type: functional; design: scale not given: the % may be the effect or the level left; summary of the method: as §2
A704 [5] = assay: Coadjutant activity against multidrug resistance in human A704 cells assessed as potentiation of vincristine-induced cell growth inhibition by measuring cell growth at 4 uM incubated for 72 hrs in presence of 0.02 to 20 uM vincristine by SiR-DNA/CellTox Green Dye based fluorescence analysis; type: functional; design: scale not given: the % may be the effect or the level left; summary of the method: as §2
MeWo = assay: Cytotoxicity against human MeWo cells assessed as inhibition of cell growth at 4 uM incubated for 72 hrs by SiR-DNA/CellTox Green Dye based fluorescence analysis; type: toxicity; summary of the method: as §1
HuP-T3 [6] = assay: Coadjutant activity against multidrug resistance in human Hup-T3 cells assessed as potentiation of cisplatin-induced cell growth inhibition at 4 uM incubated for 72 hrs in presence of 0.1 to 100 uM cisplatin by SiR-DNA/CellTox Green Dye based fluorescence analysis; type: functional
Summary of the method: (§3)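 Cisplatin co-treatment, 72 h imaging growth assay (SiR-DNA nuclei minus CellTox Green dead cells, 500 cells/well, phenol-red-free medium). Combinations: inhibitor fixed with cisplatin 0.1–100 µM, or cisplatin fixed at 0.25 µM with inhibitor 0.25–4 µM. Three technical replicates, mean ± SD; two-tailed t-test.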

HuP-T3 [7] = assay: Coadjutant activity against multidrug resistance in human Hup-T3 cells assessed as potentiation of vincristine-induced cell growth inhibition by measuring cell growth at 4 uM incubated for 72 hrs in presence of 0.02 to 20 uM vincristine by SiR-DNA/CellTox Green Dye based fluorescence analysis; type: functional; design: scale not given: the % may be the effect or the level left; summary of the method: as §2
HuP-T3 [8] = assay: Cytotoxicity against human Hup-T3 cells assessed as inhibition of cell growth at 4 uM incubated for 72 hrs by SiR-DNA/CellTox Green Dye based fluorescence analysis; type: toxicity; conditions: hup-t3, 72 h; summary of the method: as §1
HT-29 [9] = assay: Coadjutant activity against multidrug resistance in human HT-29 cells assessed as potentiation of cisplatin-induced cell growth inhibition at 4 uM incubated for 72 hrs in presence of 0.1 to 100 uM cisplatin by SiR-DNA/CellTox Green Dye based fluorescence analysis; type: functional; summary of the method: as §3
HCT-116 = assay: Coadjutant activity against multidrug resistance in human HCT-116 cells assessed as potentiation of cisplatin-induced cell growth inhibition at 4 uM incubated for 72 hrs in presence of 0.1 to 100 uM cisplatin by SiR-DNA/CellTox Green Dye based fluorescence analysis; type: functional; summary of the method: as §3
SK-HEP1 [10] = assay: Coadjutant activity against multidrug resistance in human SK-HEP1 cells assessed as potentiation of cisplatin-induced cell growth inhibition at 4 uM incubated for 72 hrs in presence of 0.1 to 100 uM cisplatin by SiR-DNA/CellTox Green Dye based fluorescence analysis; type: functional; summary of the method: as §3
SK-N-SH = assay: Coadjutant activity against multidrug resistance in human SK-N-SH cells assessed as potentiation of etoposide-induced cell growth inhibition at 4 uM incubated for 72 hrs in presence of 0.04 to 40 uM etoposide by SiR-DNA/CellTox Green Dye based fluorescence analysis; type: functional; summary of the method: as §2
SK-HEP1 [11] = assay: Cytotoxicity against human SK-HEP1 cells assessed as inhibition of cell growth at 4 uM incubated for 72 hrs by SiR-DNA/CellTox Green Dye based fluorescence analysis; type: toxicity; conditions: sk-hep1, 72 h; summary of the method: as §1
[12] = target: ATP-dependent translocase ABCB1 (Homo sapiens, UniProt P08183); assay: Inhibition of P-gp in human HCT-15 cells assessed as fold increase in green fluorescence intensity at 10 uM incubated for 15 mins followed by incubation with EFFLUX-ID Green Detection Reagent and Hoeschst-33342 dye and measured after 30 mins by fluorescence analysis relative to control; type: cell-based; conditions: hct-15, 0.25 h
Summary of the method: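 5000 cells/well in phenol-red-free medium plated 24 h before; compounds 0.1, 1, 10 µM for 15 min, then EFLUXX-ID Green reagent (1:200) plus Hoechst-33342 1 µg/mL, 30 min 37 °C. Widefield imaging; median green intensity from 250 cells per well normalized to untreated wells. Mean ± SD of three wells; one-tailed t-test.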

A704 [13] = assay: Coadjutant activity against multidrug resistance in human A704 cells assessed as potentiation of vincristine-induced cell growth inhibition at 0.25 to 4 uM incubated for 72 hrs in presence of 0.2 uM vincristine by SiR-DNA/CellTox Green Dye based fluorescence analysis; type: functional; conditions: dose 0.25-4 µM; summary of the method: as §2
HT-29 [14] = assay: Coadjutant activity against multidrug resistance in human HT-29 cells assessed as potentiation of cisplatin-induced cell growth inhibition at 0.25 to 4 uM incubated for 72 hrs in presence of 0.25 uM cisplatin by SiR-DNA/CellTox Green Dye based fluorescence analysis; type: functional; conditions: dose 0.25-4 µM; summary of the method: as §3
HT-29 [15] = assay: Cytotoxicity against human HT-29 cells assessed as inhibition of cell growth at 4 uM incubated for 72 hrs by SiR-DNA/CellTox Green Dye based fluorescence analysis; type: toxicity; conditions: ht-29, 72 h; summary of the method: as §1
[16] = Cytotoxicity against human A498 cells assessed as inhibition of cell growth at 4 uM incubated for 72 hrs by SiR-DNA/CellTox Green Dye based fluorescence analysis relative to control; type: toxicity; summary of the method: as §1
HuP-T3 [17] = assay: Coadjutant activity against multidrug resistance in human HuP-T3 cells assessed as potentiation of cisplatin-induced cell growth inhibition at 0.25 to 4 uM incubated for 72 hrs in presence of 0.25 uM cisplatin by SiR-DNA/CellTox Green Dye based fluorescence analysis; type: functional; conditions: dose 0.25-4 µM; summary of the method: as §3

ATP-dependent translocase ABCB1, sequence (P08183 whole entry): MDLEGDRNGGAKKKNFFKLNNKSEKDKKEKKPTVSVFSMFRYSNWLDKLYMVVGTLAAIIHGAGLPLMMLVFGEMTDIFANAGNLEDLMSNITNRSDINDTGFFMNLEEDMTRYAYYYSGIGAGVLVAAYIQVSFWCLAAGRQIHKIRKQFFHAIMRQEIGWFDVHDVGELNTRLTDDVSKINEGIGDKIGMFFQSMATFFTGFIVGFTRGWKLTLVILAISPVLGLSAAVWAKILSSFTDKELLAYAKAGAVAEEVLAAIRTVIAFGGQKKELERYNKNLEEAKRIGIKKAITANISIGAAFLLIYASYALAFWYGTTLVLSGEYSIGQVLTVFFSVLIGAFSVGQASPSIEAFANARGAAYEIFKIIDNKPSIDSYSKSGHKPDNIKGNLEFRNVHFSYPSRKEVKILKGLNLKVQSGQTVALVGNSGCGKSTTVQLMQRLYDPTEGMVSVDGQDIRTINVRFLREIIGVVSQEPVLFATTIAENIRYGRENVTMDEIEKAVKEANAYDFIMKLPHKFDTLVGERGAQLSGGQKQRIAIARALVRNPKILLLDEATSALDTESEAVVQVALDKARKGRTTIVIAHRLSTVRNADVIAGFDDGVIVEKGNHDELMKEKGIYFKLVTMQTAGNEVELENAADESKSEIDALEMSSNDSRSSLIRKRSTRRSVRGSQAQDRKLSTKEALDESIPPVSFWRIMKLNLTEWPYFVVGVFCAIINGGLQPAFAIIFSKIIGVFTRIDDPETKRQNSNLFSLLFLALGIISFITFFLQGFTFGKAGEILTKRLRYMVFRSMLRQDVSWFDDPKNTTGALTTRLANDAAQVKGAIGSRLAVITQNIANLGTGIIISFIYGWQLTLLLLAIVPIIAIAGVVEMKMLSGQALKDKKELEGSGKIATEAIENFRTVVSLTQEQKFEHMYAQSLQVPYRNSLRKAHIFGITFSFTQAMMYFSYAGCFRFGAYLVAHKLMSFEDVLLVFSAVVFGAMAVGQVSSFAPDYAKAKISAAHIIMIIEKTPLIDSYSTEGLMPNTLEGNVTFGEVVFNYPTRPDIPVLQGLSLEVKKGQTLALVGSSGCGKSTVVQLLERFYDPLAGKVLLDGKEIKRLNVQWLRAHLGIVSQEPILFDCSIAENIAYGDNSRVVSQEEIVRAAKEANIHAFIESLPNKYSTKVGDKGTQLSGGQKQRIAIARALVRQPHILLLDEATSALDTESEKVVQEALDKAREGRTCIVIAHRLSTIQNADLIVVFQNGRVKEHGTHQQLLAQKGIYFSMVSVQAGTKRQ

In the case of `O=C(Nc1ccccc1)c1ccccc1OCc1nc2cc3cccnc3cc2nc1COc1ccccc1C(=O)Nc1ccccc1`, the Activity (U-87 MG [1]) is reported as “Non-Toxic”, the Activity (SK-HEP1 [2]) is reported as “Active” and the Activity (U-87 MG [3]) is reported as “Active”. The Activity (A704 [4]) was “Active”, the Activity (HGC-27) was 50% and the Activity (A704 [5]) was 50%. The Activity (MeWo) was “Non-Toxic”, the Activity (HuP-T3 [6]) was “inactive” and the Activity (HuP-T3 [7]) was 50%. For the same molecule, the Activity (HuP-T3 [8]) was “Non-Toxic”, the Activity (HT-29 [9]) was “inactive” and the Activity (HCT-116) was “inactive”. The Activity (SK-HEP1 [10]) was “inactive”, the Activity (SK-N-SH) was “Active” and the Activity (SK-HEP1 [11]) was “Non-Toxic”. For the same molecule, the “fold change (FC)” value [12] was 2, the Activity (A704 [13]) was “Active” and the Activity (HT-29 [14]) was “inactive”. For the same molecule, the Activity (HT-29 [15]) was “Non-Toxic”, the inhibition at 72 h, 4 µM [16] was 20% and the Activity (HuP-T3 [17]) was “inactive”.
